Columns and labels:
[1] = substrate: O=C1Nc2ccc(S(=O)(=O)NCCCCCOP(=O)(O)O)c3cccc1c23; experiment: (§1) Activity at Mycobacterium tuberculosis recombinant lumazine synthase after 30 mins by fluorescence assay
In short: (§2)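 Recombinant M. tuberculosis lumazine synthase (2 μM) in 100 mM Tris-HCl pH 7.0, 100 mM NaCl, 5 mM DTT, 2% DMSO. Dihydroxybutanone phosphate was fixed at 100 μM, pyrimidinedione substrate varied 3–100 μM, and inhibitor 0–200 μM. Reactions were started with the pyrimidinedione substrate. Lumazine formation was read at 408 nm for 30 min at 27 °C. Velocity–substrate data were fitted by nonlinear regression to alternative inhibition models.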

[2] = substrate: CCOC(=O)C(=O)Nc1c(Cl)[nH]c(=O)[nH]c1=O; experiment: as §1; in short: as §2
[3] = substrate: O=C1Nc2ccc(S(=O)(=O)NCCCCCCOP(=O)(O)O)c3cccc1c23; experiment: as §1; in short: as §2
[4] = substrate: O=C1Nc2ccc(S(=O)(=O)NCCCOP(=O)(O)O)c3cccc1c23; experiment: as §1; in short: as §2
[5] = substrate: O=C1Nc2ccc(S(=O)(=O)NCCCCOP(=O)(O)O)c3cccc1c23; experiment: as §1; in short: as §2
[6] = substrate: O=C1Nc2ccc(S(=O)(=O)NCCOP(=O)(O)O)c3cccc1c23; experiment: as §1; in short: as §2

B1: 6,7-dimethyl-8-ribityllumazine synthase (Mycobacterium tuberculosis), P9WHE9 (protein)
chain: MKGGAGVPDLPSLDASGVRLAIVASSWHGKICDALLDGARKVAAGCGLDDPTVVRVLGAIEIPVVAQELARNHDAVVALGVVIRGQTPHFDYVCDAVTQGLTRVSLDSSTPIANGVLTTNTEEQALDRAGLPTSAEDKGAQATVAALATALTLRELRAHS
Q: What does the source list for B1?
A: kcat [1]: 0.0075 s⁻¹; kcat [2]: 0.0102 s⁻¹; kcat [3]: 0.0075 s⁻¹; kcat [4]: 0.0075 s⁻¹; kcat [5]: 0.00733 s⁻¹; kcat [6]: 0.00683 s⁻¹
